SUMO1-SIM PPI: modulators of human SUMO1-mediated protein-protein interactions; SUMO1 binding to a labelled peptide, TR-FRET, 1 h; 0.33% of 360,000 active; P63165; inhibition, % at 20 µM; in the data active = inhibition above about 37%
Target sequence (P63165 whole entry, looked up): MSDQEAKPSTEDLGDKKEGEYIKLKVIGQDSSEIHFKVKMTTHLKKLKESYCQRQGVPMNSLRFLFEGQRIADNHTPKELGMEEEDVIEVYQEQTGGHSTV
Scp1 inh: Scp-1 (human) phosphatase inhibition; Q9GZU7; Recombinant Scp1, phosphopeptide, malachite green phosphate absorbance; inhibition, % at 20 µM; 0.88% of 340,000 active;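 active = inhibition above about 50% at 20 µM, limit read from the data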
Target sequence (Q9GZU7 76-261 limits assumed): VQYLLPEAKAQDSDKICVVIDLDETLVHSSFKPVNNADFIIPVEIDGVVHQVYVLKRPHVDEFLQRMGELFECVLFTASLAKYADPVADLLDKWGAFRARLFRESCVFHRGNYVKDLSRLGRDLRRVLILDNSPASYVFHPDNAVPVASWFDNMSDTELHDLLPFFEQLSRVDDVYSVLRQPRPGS
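Test system – truncated SCP-1 phosphatase (76-261aa) · Reagent – Phosphorylated 17-residue peptide substrate · Incubation – 45 min room-temperature reaction, 5 min colour, 30 min stabiliser · Detection – colorimetric phosphate reagent with accelerator and stabiliser, absorbance at 630 nm · Measure – % inhibition at 20 µM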
LMPTP block: LMPTP (human) inhibition; inhibition, % at 20 µM; 0.22% of 360,000 active; P24666; recombinant LMPTP-A, OMFP fluorogenic substrate, fluorescence intensity; AID 651560;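 active = compounds that cut the enzyme signal by at least half of the control window in the single-dose screen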
Target sequence (P24666 whole entry, looked up): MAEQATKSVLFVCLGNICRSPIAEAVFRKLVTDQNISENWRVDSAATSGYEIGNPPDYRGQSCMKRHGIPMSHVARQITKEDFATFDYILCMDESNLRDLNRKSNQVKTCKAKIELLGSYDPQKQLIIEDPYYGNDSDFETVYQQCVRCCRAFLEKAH
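Assay system: LMPTP-A, protein tyrosine phosphatase of low molecular weight / Medium: pH 6.0 Bis-Tris buffer with DTT and Triton X-100 / Schedule: 50 min enzyme reaction at room temperature, protected from light / Measured by: endpoint fluorescence intensity from OMFP dephosphorylation / Read-out basis: % inhibition relative to no-enzyme and uninhibited control wells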
STEP block: blocks human striatal-enriched tyrosine phosphatase; P54829; recombinant STEP, OMFP fluorogenic substrate, fluorescence; inhibition, % at 20 µM; 0.25% of 360,000 active; AID 588621;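 active = inhibition at 20 µM, scaled per plate between control wells, above about 37%, limit read from the data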
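Also added – OMFP at 25 µM · Test system – STEP tyrosine phosphatase · Technique – FITC-channel fluorescence of OMFP product · Schedule – 20 min at room temperature, dark · Evaluation – control-normalized % inhibition with plate pattern correction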
FAS-TE inh: inhibitors of human fatty acid synthase thioesterase domain | 0.67% of 360,000 active | P49327 | recombinant FAS-TE, OMFH fluorogenic substrate, fluorescence endpoint | inhibition, % at 15 µM;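 active = compounds whose normalised, plate-corrected inhibition of enzyme fluorescence in the single-dose primary screen is 50% or more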
FAS-TE conf: confirmation of human fatty acid synthase thioesterase inhibitors. shares compounds with FAS-TE inh. recombinant FAS-TE, OMFH fluorogenic substrate, fluorescence. inhibition, % at 15 µM. 45% of 2,300 active;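 active = compounds inhibiting the enzyme by at least 50% at 15 µM in any one of the replicates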
Numbers stand for hits; i = inactive; nt = not tested or not shown. Only some compounds are listed: those with a hit (about 1.9% of all), similar ones and a draw of the others.

SMILES | SUMO1-SIM PPI | Scp1 inh | LMPTP block | STEP block | FAS-TE inh | FAS-TE conf
O=C(COC(=O)CCc1ccccc1)Nc1cc([N+](=O)[O-])ccc1F | i | i | i | i | 73 | 67
CCOC1=C2CN(S(=O)(=O)c3ccc(C)cc3)[C@H](c3ccccc3)C[C@H]2[C@H]2C(=O)N(c3ccccc3)C(=O)[C@H]2C1 | i | nt | i | i | 59.0 | i
Cc1cc(Nc2ccc(Cl)cc2)n(-c2ccccc2)n1 | i | i | i | i | i | nt
COc1ccc(-n2cnc3c(sc4nc(N5CCOCC5)c5c(c43)CCCC5)c2=O)cc1 | i | i | i | i | 63 | i
COCCNC(=O)C1(C)CCN(C(=O)c2ccc(SC(F)(F)F)cc2)C1 (configuration not stated) | i | nt | i | i | i | nt
O=C(NC1CCCC1)C1C(c2ccc(C(F)(F)F)cc2)=Nc2ccccc2N1C(=O)c1cc2ccccc2[nH]1 (configuration not stated) | i | nt | i | nt | nt | nt
O=S(=O)(c1ccc(-c2csc(-c3cccnc3)n2)cc1)N1CCCCC1 | i | i | i | i | 77 | 83
COC(=O)c1c(NC(=O)c2nc3nc(C)cc(C(F)F)n3n2)sc2c1CCC2 | i | i | i | i | i | nt
CC(=O)O[C@@H]1C[C@H]2C(C)(C)C(=O)C=C[C@]2(C)[C@H]2CC[C@@]3(C)[C@H](c4ccoc4)OC(=O)[C@H]4O[C@]43[C@@]21C | i | i | i | i | 51 | i
COc1ccc(OC)c(-c2nc3cc4ccccc4cc3nc2-c2ccccc2)c1 | i | i | i | i | 53 | i
Cc1ccsc1C(=O)N1CCC1(C)C(=O)Nc1cccc(C#N)c1 (configuration not stated) | i | nt | i | i | i | nt
CCOC1=C2CN(S(=O)(=O)c3ccc(C)cc3)[C@@H](c3ccc(CC)cc3)C[C@H]2[C@H]2C(=O)N(c3ccccc3)C(=O)[C@H]2C1 | i | nt | i | i | 71.8 | i
O=C1[C@H]2[C@@H](c3ccc(C(F)(F)F)cc3)N[C@]3(CCCN(Cc4ccc(C(F)(F)F)cc4)C3=O)[C@H]2C(=O)N1Cc1ccccc1 | i | nt | i | i | 55 | i
O=C(NN1C(=O)C2C(c3ccccc3)C=CC(c3ccccc3)C2C1=O)c1cccc(Br)c1 (configuration not stated) | i | i | i | i | 54 | 45
CC(C)CC(N)c1csc(NC(=O)c2cc(C(C)(C)C)nn2Cc2ccccc2)n1 (configuration not stated) | i | nt | i | i | i | nt
CC(C)(C)c1ccc(OC(=O)Nc2ccc(O)c(C(=O)O)c2)cc1 | i | i | i | i | 50.3 | 63.0
CSCCC(NC(=O)c1ccc(Cl)c([N+](=O)[O-])c1)C(=O)N1CCN(C/C=C/c2ccccc2)CC1 (configuration not stated) | i | i | i | i | 58 | 59
CSc1nc(COC(=O)NC(C)C)c(COC(=O)NC(C)C)n1Cc1ccccc1 | i | nt | i | i | i | nt
C/C(=N\NC(=O)Cc1cccn1C)c1ccco1 | i | i | i | i | i | nt
CN(Cc1ccccc1)C(=O)COC(=O)c1cc([N+](=O)[O-])ccc1N1CCOCC1 | i | i | i | i | 91.5 | 91.2
CC(Oc1ccccc1)C(=O)N1CCC2(CC1)Oc1ccc(F)cc1C(=O)C21CC(c2ccccc2)=NO1 (configuration not stated) | i | i | i | i | 62 | i
CCOC(=O)c1cc2c(=O)n3ccccc3nc2n(Cc2ccco2)c1=NC(=O)c1cccnc1 | i | i | i | i | i | nt
COc1ccc([N+](=O)[O-])cc1NC(=O)CSCc1ccccc1 | i | i | i | i | 62 | i
C/C=C\C(=O)Nc1cccc(C2=NOC3(C2)C[C@H](C(N)=O)N(C(=O)/C=C/CC)C3)c1 (some centres not stated) | i | i | i | i | i | nt
Cc1cc(N(C)NC(=S)Nc2ccccc2)nc(C)n1 | i | i | i | i | i | nt
SMILES | SUMO1-SIM PPI | Scp1 inh | LMPTP block | STEP block | FAS-TE inh | FAS-TE conf
O=C1c2ccc(Cl)cc2S(=O)(=O)c2cccc(C(=O)N3CCN(c4ncc(Br)cn4)CC3)c21 | i | i | i | i | 68 | i
COc1ccc(NC(=O)O[C@@H](C)[C@@H]2CN3CCc4c([nH]c5ccc(-c6ccc(OC)cc6)cc45)[C@@H]3C[C@@H]2N(C)C(=O)Nc2ccc(OC)cc2)cc1 | i | nt | i | i | 54 | i
Cc1ccc(S(=O)(=O)NCC(=O)N2CCN(S(=O)(=O)c3ccc(Cl)cc3)CC2)cc1C | i | i | i | i | i | nt
O=C1C(Cc2ccccc2)Nc2ncnc(N3CCN(c4ccccc4)CC3)c2N1Cc1ccc(Cl)cc1 (configuration not stated) | i | i | i | i | 84 | i
O=S(=O)(NCCN1CCCC1)c1ccc(Br)cc1 | i | i | i | i | i | nt
c1ccc(Oc2c3ccccc3nc3ccccc23)cc1 | nt | i | nt | nt | nt | nt
CC1(C(=O)Nc2ccc3ccccc3c2)CCC(=O)N1CCc1c[nH]c2ccccc12 (configuration not stated) | i | nt | i | i | i | nt
COCCCn1c(=NC(C)=O)c(C#N)cc2c(=O)n3cccc(C)c3nc21 | i | i | i | i | i | nt
COc1ccc(C2c3c(ccc4ccccc34)Oc3ncn4nc(-c5ccco5)nc4c32)cc1OC (configuration not stated) | i | i | i | i | i | nt
COc1ccc([C@@H]2[C@@H]3C(=O)N(C(C)(C)C)C(=O)[C@@H]3[C@]3(Cc4ccccc4)C(=O)N(c4ccc(Br)cc4)C(=O)N23)cc1 | i | i | i | i | i | nt
CCOc1ccc(CCNC(=O)c2ccc(C)c(NC3=NC4CS(=O)(=O)CC4S3)c2)cc1 (configuration not stated) | i | i | i | i | i | nt
Cc1ccc([N+](=O)[O-])cc1NC(=O)CN(C1CCCCC1)S(=O)(=O)c1ccc(Cl)cc1 | i | i | i | i | 54 | i
COC(=O)CSc1ncnc2c(C)csc12 | i | i | i | i | i | nt
CCOC(=O)C1CCN(C(=O)COC(=O)c2cc([N+](=O)[O-])ccc2N2CCOCC2)CC1 | i | i | i | i | 69.6 | 71.3
COc1ccc2c(c1)nc(-c1cccc(Br)c1)c(=O)n2C(c1ccccn1)c1nc2ccccc2[nH]1 (configuration not stated) | i | nt | i | i | i | nt
FC(F)(F)c1ccc(Cl)c(Nc2nnc(-c3ccncc3)s2)c1 | i | nt | i | i | i | nt
Cc1c(Br)c([N+](=O)[O-])nn1CC(=O)Nc1ccc(Cc2ccncc2)cc1 | i | i | i | i | 68.3 | 64.1
CCCNC(=O)C1CCN(S(=O)(=O)c2ccc3[nH]c(=O)ccc3c2)CC1 | i | i | i | i | i | nt
CNC(=S)N/N=C1\C(=O)c2cccc3cccc1c23 | i | i | i | i | i | nt
Cc1cc(C(=O)OCC(=O)Nc2cccc([N+](=O)[O-])c2)c(C)o1 | i | i | i | i | 66 | 62
Cc1[nH]n(-c2ccc(Cl)cc2)c(=O)c1C=Nc1ccc(S(=O)(=O)N2CCOCC2)cc1 | i | i | i | i | 63.2 | i

High-throughput results from PubChem.
